Assays:
Conditions in all cases: stereoisomer not certain
OR5B17 (Homo sapiens) = target: T1, OR5B17 (Homo sapiens) (UniProt Q8NGF7)
T1 sequence (whole entry): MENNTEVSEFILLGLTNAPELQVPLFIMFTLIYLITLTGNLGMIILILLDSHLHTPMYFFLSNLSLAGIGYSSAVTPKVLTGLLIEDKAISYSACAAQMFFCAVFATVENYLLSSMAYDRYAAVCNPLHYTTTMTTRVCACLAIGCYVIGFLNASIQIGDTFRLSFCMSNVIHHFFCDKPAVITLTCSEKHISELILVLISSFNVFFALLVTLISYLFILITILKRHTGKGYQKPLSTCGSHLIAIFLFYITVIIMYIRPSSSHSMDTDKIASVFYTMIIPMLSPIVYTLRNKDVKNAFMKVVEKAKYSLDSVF
Summary of the method: (§1)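 Assay methods differ from source to source, frequently being transient luciferase assays in mammalian cell lines. For each receptor–molecule pair, the label responsive (active) applies when the original authors judged the measured signal statistically different from baseline, and non-responsive (inactive) applies otherwise.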

OR5B2 (Homo sapiens) = OR5B2 (Homo sapiens) (UniProt Q96R09)
Summary of the method: as §1

OR5B21 (Homo sapiens) = OR5B21 (Homo sapiens) (UniProt A6NL26)
Summary of the method: as §1

OR5B3 (Homo sapiens) = OR5B3 (Homo sapiens) (UniProt Q8NH48)
Summary of the method: as §1

OR5C1 (Homo sapiens) = OR5C1 (Homo sapiens) (UniProt Q8NGR4)
Summary of the method: as §1

OR5D13 (Homo sapiens) = OR5D13 (Homo sapiens) (UniProt Q8NGL4)
Summary of the method: as §1

OR5D14 (Homo sapiens) = OR5D14 (Homo sapiens) (UniProt Q8NGL3)
Summary of the method: as §1

OR5D16 (Homo sapiens) = OR5D16 (Homo sapiens) (UniProt Q8NGK9)
Summary of the method: as §1

OR5D18 (Homo sapiens) = OR5D18 (Homo sapiens) (UniProt Q8NGL1)
Summary of the method: as §1

OR5F1 (Homo sapiens) = OR5F1 (Homo sapiens) (UniProt O95221)
Summary of the method: as §1

OR5B2 E6D = system: OR5B2 E6D
Summary of the method: as §1

OR5B3 I198V G247A = system: OR5B3 I198V G247A
Summary of the method: as §1

OR5BC C141R = system: OR5BC C141R
Summary of the method: as §1

OR5BH L80I I85M = system: OR5BH L80I I85M
Summary of the method: as §1

OR5BH L80I = system: OR5BH L80I
Summary of the method: as §1

OR5DD C62Y = system: OR5DD C62Y
Summary of the method: as §1

OR5DE S249A L290P = system: OR5DE S249A L290P
Summary of the method: as §1

OR5DG A156T = system: OR5DG A156T
Summary of the method: as §1

OR5DI = system: OR5DI
Summary of the method: as §1

OR5F1 = system: OR5F1
Summary of the method: as §1

Measured: odorant receptor agonist call

Chain of OR5B3 (Homo sapiens) (Q8NH48 whole entry): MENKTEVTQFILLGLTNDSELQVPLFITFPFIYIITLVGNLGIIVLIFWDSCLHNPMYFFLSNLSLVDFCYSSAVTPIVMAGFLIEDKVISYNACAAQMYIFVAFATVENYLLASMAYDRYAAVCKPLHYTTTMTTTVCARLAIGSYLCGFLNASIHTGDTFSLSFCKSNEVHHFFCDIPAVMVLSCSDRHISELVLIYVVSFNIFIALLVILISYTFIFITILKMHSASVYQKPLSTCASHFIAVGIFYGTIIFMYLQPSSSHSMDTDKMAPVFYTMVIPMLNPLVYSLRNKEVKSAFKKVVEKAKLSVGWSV
Chain of OR5B2 (Homo sapiens) (Q96R09 whole entry): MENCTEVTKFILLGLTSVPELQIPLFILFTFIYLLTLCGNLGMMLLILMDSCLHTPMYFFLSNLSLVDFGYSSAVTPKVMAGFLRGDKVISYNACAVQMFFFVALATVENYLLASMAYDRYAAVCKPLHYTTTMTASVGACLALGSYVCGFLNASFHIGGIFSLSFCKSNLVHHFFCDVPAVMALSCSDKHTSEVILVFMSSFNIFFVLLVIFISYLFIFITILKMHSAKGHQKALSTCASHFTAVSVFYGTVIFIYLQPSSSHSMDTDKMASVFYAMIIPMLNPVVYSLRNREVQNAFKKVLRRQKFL
Chain of OR5D14 (Homo sapiens) (Q8NGL3 whole entry): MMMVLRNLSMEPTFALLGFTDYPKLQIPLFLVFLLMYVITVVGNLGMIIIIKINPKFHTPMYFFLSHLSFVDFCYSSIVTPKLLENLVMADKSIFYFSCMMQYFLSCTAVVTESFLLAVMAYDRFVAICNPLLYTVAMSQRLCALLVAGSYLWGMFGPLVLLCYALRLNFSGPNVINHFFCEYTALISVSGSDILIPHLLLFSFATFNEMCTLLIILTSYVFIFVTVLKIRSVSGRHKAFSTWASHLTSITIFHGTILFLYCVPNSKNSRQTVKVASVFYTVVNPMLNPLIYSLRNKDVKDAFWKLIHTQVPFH
Chain of OR5D13 (Homo sapiens) (Q8NGL4 whole entry): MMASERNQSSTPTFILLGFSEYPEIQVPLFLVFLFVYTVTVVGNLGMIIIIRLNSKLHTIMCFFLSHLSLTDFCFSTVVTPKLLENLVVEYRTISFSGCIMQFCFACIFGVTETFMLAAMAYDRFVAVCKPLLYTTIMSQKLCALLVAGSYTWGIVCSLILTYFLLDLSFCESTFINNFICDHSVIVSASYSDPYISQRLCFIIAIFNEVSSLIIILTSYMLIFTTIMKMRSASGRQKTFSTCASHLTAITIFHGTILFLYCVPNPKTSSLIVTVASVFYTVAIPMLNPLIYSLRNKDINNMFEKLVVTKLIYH
Chain of OR5F1 (Homo sapiens) (O95221 whole entry): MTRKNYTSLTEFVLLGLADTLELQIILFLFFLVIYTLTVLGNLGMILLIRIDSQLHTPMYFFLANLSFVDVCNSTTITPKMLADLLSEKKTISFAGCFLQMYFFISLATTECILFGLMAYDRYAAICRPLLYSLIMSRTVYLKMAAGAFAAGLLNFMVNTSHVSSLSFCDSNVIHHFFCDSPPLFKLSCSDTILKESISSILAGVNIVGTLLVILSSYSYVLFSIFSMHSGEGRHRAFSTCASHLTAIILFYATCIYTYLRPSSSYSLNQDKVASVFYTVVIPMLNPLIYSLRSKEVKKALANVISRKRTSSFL
Chain of OR5D16 (Homo sapiens) (Q8NGK9 whole entry): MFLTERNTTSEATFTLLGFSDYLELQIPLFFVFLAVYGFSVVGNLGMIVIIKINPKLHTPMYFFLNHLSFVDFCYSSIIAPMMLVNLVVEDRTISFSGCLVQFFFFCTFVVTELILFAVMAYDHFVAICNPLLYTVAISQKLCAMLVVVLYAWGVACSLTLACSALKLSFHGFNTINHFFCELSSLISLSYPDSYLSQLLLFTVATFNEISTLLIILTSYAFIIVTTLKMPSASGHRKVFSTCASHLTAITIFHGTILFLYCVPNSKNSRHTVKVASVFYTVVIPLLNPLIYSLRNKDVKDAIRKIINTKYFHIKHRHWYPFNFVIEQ
Chain of OR5C1 (Homo sapiens) (Q8NGR4 whole entry): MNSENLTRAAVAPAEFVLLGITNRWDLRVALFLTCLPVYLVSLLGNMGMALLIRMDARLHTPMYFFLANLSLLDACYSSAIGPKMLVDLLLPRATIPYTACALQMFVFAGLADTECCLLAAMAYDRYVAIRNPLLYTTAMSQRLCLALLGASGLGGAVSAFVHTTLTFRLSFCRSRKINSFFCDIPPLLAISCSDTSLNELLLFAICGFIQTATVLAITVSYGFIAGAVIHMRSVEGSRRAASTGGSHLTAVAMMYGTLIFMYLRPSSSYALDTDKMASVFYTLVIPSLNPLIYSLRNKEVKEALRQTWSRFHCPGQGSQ
Chain of OR5D18 (Homo sapiens) (Q8NGL1 whole entry): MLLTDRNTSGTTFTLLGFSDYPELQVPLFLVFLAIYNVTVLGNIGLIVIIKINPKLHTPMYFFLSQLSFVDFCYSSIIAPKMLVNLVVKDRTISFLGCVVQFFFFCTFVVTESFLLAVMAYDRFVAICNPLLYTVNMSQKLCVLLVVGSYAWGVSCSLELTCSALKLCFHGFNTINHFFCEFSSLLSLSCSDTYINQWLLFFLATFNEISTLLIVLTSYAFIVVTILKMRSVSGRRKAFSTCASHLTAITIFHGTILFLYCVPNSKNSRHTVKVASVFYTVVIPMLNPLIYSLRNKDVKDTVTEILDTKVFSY
Chain of OR5B21 (Homo sapiens) (A6NL26 whole entry): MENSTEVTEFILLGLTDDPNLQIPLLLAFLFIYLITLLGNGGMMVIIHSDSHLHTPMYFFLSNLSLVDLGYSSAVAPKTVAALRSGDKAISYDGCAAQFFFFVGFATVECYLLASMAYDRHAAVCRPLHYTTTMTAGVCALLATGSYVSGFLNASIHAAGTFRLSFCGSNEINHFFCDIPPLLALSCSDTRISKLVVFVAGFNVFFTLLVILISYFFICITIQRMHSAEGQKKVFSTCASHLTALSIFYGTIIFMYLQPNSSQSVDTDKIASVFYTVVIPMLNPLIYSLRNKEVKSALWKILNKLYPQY
Chain of OR5DD C62Y (as listed by the source, stated change not applied): as the sequence (Q8NGL4 whole entry) above, with C62Y counted along it
Chain of OR5BC C141R (as listed by the source, stated change not applied): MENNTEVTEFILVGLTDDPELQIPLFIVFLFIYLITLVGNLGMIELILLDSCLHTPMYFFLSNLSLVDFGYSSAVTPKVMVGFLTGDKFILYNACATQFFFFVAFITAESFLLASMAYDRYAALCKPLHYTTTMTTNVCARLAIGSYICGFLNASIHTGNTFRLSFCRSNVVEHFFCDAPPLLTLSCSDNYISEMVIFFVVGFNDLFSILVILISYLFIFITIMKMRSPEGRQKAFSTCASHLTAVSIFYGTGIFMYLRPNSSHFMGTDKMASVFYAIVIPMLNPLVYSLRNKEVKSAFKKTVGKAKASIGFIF
Chain of OR5DG A156T (as listed by the source, stated change not applied): as the sequence (Q8NGK9 whole entry) above, with A156T counted along it
Chain of OR5DI (as listed by the source): as the sequence (Q8NGL1 whole entry) above, with N136D counted along it
Chain of OR5B2 E6D (as listed by the source): as the sequence (Q96R09 whole entry) above, with E6D counted along it
Chain of OR5F1 (as listed by the source): as the sequence (O95221 whole entry) above, with S294N counted along it
Chain of OR5BH L80I (as listed by the source, stated change not applied): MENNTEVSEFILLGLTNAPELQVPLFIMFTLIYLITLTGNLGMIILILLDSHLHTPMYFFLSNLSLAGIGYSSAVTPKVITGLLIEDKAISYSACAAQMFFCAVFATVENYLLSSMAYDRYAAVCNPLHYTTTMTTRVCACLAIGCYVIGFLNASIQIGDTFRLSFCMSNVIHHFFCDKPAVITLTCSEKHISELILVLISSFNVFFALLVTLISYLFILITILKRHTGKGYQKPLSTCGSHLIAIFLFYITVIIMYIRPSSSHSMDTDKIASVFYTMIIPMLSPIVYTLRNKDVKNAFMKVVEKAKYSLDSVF

Cc1c([N+](=O)[O-])c(C)c([N+](=O)[O-])c(C(C)(C)C)c1[N+](=O)[O-]
inactive: OR5B17 (Homo sapiens) | OR5B2 (Homo sapiens) | OR5B21 (Homo sapiens) | OR5B3 (Homo sapiens) | OR5C1 (Homo sapiens) | OR5D13 (Homo sapiens) | OR5D14 (Homo sapiens) | OR5D16 (Homo sapiens) | OR5D18 (Homo sapiens) | OR5F1 (Homo sapiens)

O=Cc1ccccc1
inactive: OR5B17 (Homo sapiens)

O=CC=Cc1ccccc1
inactive: OR5B17 (Homo sapiens)

C=CCOC(=O)Cc1ccccc1
inactive: OR5B17 (Homo sapiens) | OR5B2 (Homo sapiens) | OR5B2 E6D | OR5B21 (Homo sapiens) | OR5B3 (Homo sapiens) | OR5B3 I198V G247A | OR5BC C141R | OR5BH L80I I85M | OR5BH L80I | OR5C1 (Homo sapiens) | OR5D13 (Homo sapiens) | OR5D14 (Homo sapiens) | OR5D16 (Homo sapiens) | OR5D18 (Homo sapiens) | OR5DD C62Y | OR5DE S249A L290P | OR5DG A156T | OR5DI | OR5F1 (Homo sapiens) | OR5F1

C=CCc1ccc(OC)cc1
inactive: OR5B17 (Homo sapiens)

Reference: the M2OR odorant receptor database
